# Assay outcomes (PubChem BioAssay)
# MDM2 E3 inh = blocks human Mdm2 ubiquitin ligase activity; Q00987; cell-based MDM2 ubiquitination luciferase reporter, 2 h; 0 = plate control, 100 = twice control, blank-subtracted; signal enhancement, % at 5 µM; 210,000 tested, 0.11% active; AID 1230;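 active means signal enhancement of 30% or more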;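 further: luminescence tracks abundance of the self-degrading MDM2-luciferase fusion protein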
# Target sequence (Q00987 whole entry, looked up, the tested form may be a part): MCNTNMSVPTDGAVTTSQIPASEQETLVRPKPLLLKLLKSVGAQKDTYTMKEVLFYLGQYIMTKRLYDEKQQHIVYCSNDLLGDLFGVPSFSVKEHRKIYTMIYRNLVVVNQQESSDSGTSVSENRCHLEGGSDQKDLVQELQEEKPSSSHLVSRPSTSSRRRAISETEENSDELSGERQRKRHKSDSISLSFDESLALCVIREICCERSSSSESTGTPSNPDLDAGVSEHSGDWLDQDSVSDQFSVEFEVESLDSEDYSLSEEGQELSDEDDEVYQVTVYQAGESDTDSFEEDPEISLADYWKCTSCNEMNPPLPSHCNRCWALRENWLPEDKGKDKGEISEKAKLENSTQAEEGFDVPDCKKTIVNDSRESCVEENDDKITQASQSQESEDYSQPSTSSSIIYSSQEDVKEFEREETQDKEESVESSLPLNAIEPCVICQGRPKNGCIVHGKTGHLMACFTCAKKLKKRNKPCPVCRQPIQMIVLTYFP
#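 Assay system: mammalian cells stably expressing self-ubiquitinating, self-degrading MDM2 E3–luciferase fusion. Quantity: 2000 cells in each well. Medium: DMEM culture medium. Compound dosing: single-point 5 µM. Timing: cell settling 4 h, compound treatment 2 h, both 37 °C. Technique: luciferase luminescence. Read-out basis: percent signal gain over controls, blank-subtracted. Benchmarks: plate controls and plate blanks.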
# CHOP inhibitor = blocks CHOP induction under ER stress. AID 2732. inhibition, % at 10 µM. CHO-K1 CHOP-promoter luciferase, tunicamycin-induced, 15-18 h. 220,000 tested, 3.8% active;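 active means compounds that reduced the stress-induced luciferase reporter signal by more than about 70% of percent inhibition, limit read from the data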
# Hsp70 act = switches on Hsp70 transcription. 200,000 tested, 0.04% active. activation, % at 10 µM. HeLa Hsp70 promoter luciferase reporter, luminescence; scaled: vehicle 0, proteasome-inhibitor control 100%;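 active means activation above the mean across all tested compounds plus 3 SD, cutoff set per campaign, cut at about 5.5% in these data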
# S1P3 antagonist = S1P3 (human) receptor antagonism; Q99500; CHO S1P3 NFAT-BLA reporter, FRET fluorescence, antagonist mode; inhibition, % at 4.98 µM; 170,000 tested, 0.27% active; AID 485;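 active means inhibition above the plate cutoff, the mean inhibition of test wells on that plate plus 3 SD, cut at about 28% in these data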;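 further: cells challenged with S1P at its EC80 of 0.8 µM; blue over green emission ratio from cleaved BLA substrate after 4 h stimulation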
# Hits are given with their value; . = inactive; / = not tested or not shown; ! = a repeat was not active. Sampled rows, rich in hits. Any-hit rate of the full collection: about 4%.
SMILES,MDM2 E3 inh,CHOP inhibitor,Hsp70 act,S1P3 antagonist
O=C(Cn1cnc2c(nnn2Cc2ccc(F)cc2)c1=O)N1CCN(c2ccccc2)CC1,.,.,.,.
COc1cc(C)ccc1OCCOCCOc1c(C)cc(C)cc1Br,.,84,.,/
CCCOc1ccc(-c2nnn(CC(=O)c3c[nH]c4ccccc34)n2)cc1,.,85,.,/
Cc1ccc(NC(=O)CN(C)C(=O)Cn2cc(C(F)(F)F)cc(Cl)c2=O)cc1,.,.,.,.
CC(C)Cn1c([N+](=O)[O-])nc2c1c(=O)[nH]c(=O)n2C,.,.,/,.
NC(=S)NCCCC(N)C(=O)O (stereo unspecified),/,.,/,/
CCn1nc(C(=O)O)c(=O)c2cc3c(cc21)OCO3,/,96!,.,.
CC(C)(C)OC(=O)N[C@@H](Cc1ccccc1)c1nnc(SCC(=O)c2ccc(Cl)cc2)o1,.,86,.,/
CCn1nnnc1NCc1ccc(OCc2ccc(F)cc2Cl)c(OC)c1,.,.,.,.
CCCN(CCC)S(=O)(=O)c1ccc(C(=O)Nc2nc3c(s2)CCc2ccccc2-3)cc1,.,77.5,.,.
O=C(N/N=C\c1ccc(-c2ccc([N+](=O)[O-])cc2)o1)C1COc2ccccc2O1 (stereo unspecified),.,81.2,.,.
Cn1cc(C2=C(c3ccc(Cl)cc3Cl)C(=O)NC2=O)c2ccccc21,/,86,/,/
Cc1cc(C(=O)COC(=O)c2cccnc2Cl)c(C)n1-c1c(C)n(C)n(-c2ccccc2)c1=O,.,.,.,.
Cc1ccc(C(=O)c2sc3nsc(C)c3c2N)cc1,.,.,.,/
O=C(Nc1ccc2ncccc2c1)c1cc(Cl)ccc1Cl,.,.,.,.
O=C(Nc1ccc(O)c2c(=O)cc(-c3ccccc3Cl)oc12)c1ccc(Cl)c(Cl)c1,.,94,/,/
Cc1ccc(Oc2cc(NC(=O)CCCn3nc([N+](=O)[O-])cc3C)cc([N+](=O)[O-])c2)cc1,.,73.4,.,.
COc1cc2c(cc1NC(=S)Nc1cccc(C(F)(F)F)c1)oc1ccccc12,.,71,.,/
C/C(N)=C(/C#N)C(=O)COC(=O)c1cc(-c2ccc(Br)cc2)nc2ccccc12,.,.,.,.
Cc1ccc2c(n1)sc1c(-c3ccc(Br)cc3)c(C#N)c(N)nc12,.,82,.,/
CCOc1ccc(NC(=O)CN(C)c2nnnn2-c2ccccc2)cc1OCC,.,.,.,/
c1ccc(-c2nc(-n3nc4ccccc4n3)nc3ccccc23)cc1,.,74,.,/
C#CC(N)CCC(=O)O (stereo unspecified),/,.,/,/
Cc1ccc(Oc2nc3c(c(=O)n(Cc4ccccc4F)c(=O)n3C)n2C)cc1,.,94,.,/
O=C(COC(=O)Cc1ccc(Cl)cc1Cl)Nc1ccc(OC(F)F)cc1,.,.,.,.
SMILES,MDM2 E3 inh,CHOP inhibitor,Hsp70 act,S1P3 antagonist
CSc1nc(C)c2c(n1)N(c1ccc(C(C)C)cc1)CC2,.,.,.,/
Cc1ccccc1C(=O)Oc1ccc(Sc2ccc(O)cc2)cc1,.,96,.,/
CC1CCCN(CCOc2ccc3ccccc3c2Br)C1 (stereo unspecified),.,.,.,.
Cc1c(C#N)c(N)nc2c3c(sc12)NC(=O)CC3c1ccc(Cl)cc1 (stereo unspecified),.,101,.,.
O=C(O)CSc1cc(C(=O)c2ccccc2O)cn2c(=O)c3c4c(sc3nc12)CCCC4,/,89,/,.
COc1ccc(NC(=O)CN(c2ccc(C(C)C)cc2)S(=O)(=O)c2c(C)noc2C)cc1OC,.,71,.,.
COc1ccc(-c2cn[nH]c2-c2ccc(OCc3ccc([N+](=O)[O-])cc3)cc2O)cc1OC,/,.,/,.
Cc1nonc1OCCCNc1ccc([N+](=O)[O-])cc1Cl,.,.,.,.
CCc1ccc(C(=O)COC(=O)C(CCSC)NC(=O)C23CC4CC(CC(C4)C2)C3)cc1 (stereo unspecified),.,.,.,.
O=C(O)c1ccc(CSc2nnc(-c3cccnc3)n2-c2ccc(Br)cc2)cc1,.,.,.,.
Clc1ccc(Cc2noc(-c3cccs3)n2)cc1,.,87,.,.
O=C(Oc1cccc2cccnc12)c1ccc2c(c1)OCCO2,.,.,.,61
CC(=O)N1N=C(c2ccccc2)CC1c1cn(C)c2ccccc12 (stereo unspecified),.,.,.,.
